From PubChem
TRPC4 PAM – allosterically enhances the mouse TRPC4 cation channel; actives 0.42% (n = 310,000); Q9QUQ5; B-score at 10 µM; HEK293 TRPC4beta/mu-opioid, DAMGO EC20, Fluo-4 Ca2+ flux; stronger effect = higher value;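 active = B-score of calcium response area above 5 SD of library B-scores, with initial fluorescence ratio within 5 SD of library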;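 note: B-score of integrated fluorescence ratio over time as area under calcium response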
TRPC6 activator – activates the mouse TRPC6 cation channel; HEK293-TRPC6 membrane potential dye fluorescence; stronger effect = higher value; actives 0.13% (n = 310,000); AID 2550; B-score at 10 µM; Q61143;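 active = B-score of the integrated fluorescence ratio above library mean plus 3 SD, and starting fluorescence ratio within library mean plus 5 SD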;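 note: higher score means more depolarization so channel activation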
Target sequence (Q61143 whole entry, looked up): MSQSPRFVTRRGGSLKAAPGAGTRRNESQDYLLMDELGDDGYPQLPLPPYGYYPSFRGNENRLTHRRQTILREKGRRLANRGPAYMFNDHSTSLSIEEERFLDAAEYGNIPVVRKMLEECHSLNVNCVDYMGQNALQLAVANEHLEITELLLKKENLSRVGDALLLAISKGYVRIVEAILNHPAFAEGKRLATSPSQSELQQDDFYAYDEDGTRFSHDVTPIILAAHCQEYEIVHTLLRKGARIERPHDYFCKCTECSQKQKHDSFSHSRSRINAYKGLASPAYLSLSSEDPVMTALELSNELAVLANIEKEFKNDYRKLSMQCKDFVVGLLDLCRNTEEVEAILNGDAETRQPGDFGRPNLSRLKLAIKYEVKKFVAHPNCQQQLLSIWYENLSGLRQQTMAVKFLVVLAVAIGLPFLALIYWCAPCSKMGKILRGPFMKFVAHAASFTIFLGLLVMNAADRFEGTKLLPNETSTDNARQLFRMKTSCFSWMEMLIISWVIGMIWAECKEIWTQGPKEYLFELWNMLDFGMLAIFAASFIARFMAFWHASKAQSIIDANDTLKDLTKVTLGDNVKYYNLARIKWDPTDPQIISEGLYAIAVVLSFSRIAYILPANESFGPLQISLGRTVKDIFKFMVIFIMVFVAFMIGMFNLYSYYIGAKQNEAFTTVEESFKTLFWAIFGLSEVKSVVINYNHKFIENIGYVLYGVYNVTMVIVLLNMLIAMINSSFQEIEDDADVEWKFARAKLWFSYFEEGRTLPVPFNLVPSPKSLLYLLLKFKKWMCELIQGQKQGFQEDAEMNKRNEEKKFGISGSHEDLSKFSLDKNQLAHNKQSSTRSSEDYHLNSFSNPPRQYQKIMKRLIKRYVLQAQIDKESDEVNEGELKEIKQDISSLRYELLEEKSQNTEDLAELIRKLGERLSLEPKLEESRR
TRPC6 inh – inhibitors of mouse TRPC6 channel; B-score at 10 µM; AID 2553; actives 1.1% (n = 310,000); HEK293-TRPC6, membrane potential dye, ACh-evoked depolarization; stronger effect = lower value;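 active = B-score under library mean minus 3 SD, initial fluorescence not abnormally high, positive integrated signal ratio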;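 note: B-score derived from integrated fluorescence ratio over the kinetic read; more negative B-score means stronger inhibition of depolarization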
TRPC4 inh – inhibitors of mouse TRPC4 channel; Q9QUQ5; HEK293 TRPC4beta/mu-opioid, DAMGO-evoked Fluo4 calcium flux; stronger effect = lower value; B-score at 10 µM; actives 0.39% (n = 300,000); AID 2247;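 active = B-score over 3 SD under the library average, no early fluorescence shift, positive overall ratio signal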
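material = TRPC4beta/mu-opioid receptor HEK293 cell line | probe or stimulus = sequential submaximal and maximal DAMGO stimulation | compound dosing = one concentration per compound | measured by = Fluo4 Ca2+ flux fluorescence | evaluation = integrated fluorescence ratio relative to baseline, converted to per-well B score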
DNA FID counter – counter-screen for HCV NS3 helicase inhibitors: DNA intercalator displacement. DNA fluorescent intercalator displacement, fluorescence. inhibition, % at 7.9 µM. actives 0.17% (n = 290,000). AID 1845; in the data active = inhibition above about 37%;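 note: 0% = vehicle and 100% = reference compound; higher means more ethidium bromide displaced from hairpin DNA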
TRPC4 act – opens the mouse TRPC4 cation channel. B-score at 10 µM. actives 0.49% (n = 310,000). HEK293 TRPC4beta/mu-opioid, Fluo4 calcium fluorescence; stronger effect = higher value;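 active = B-score above 5 SD of library B-scores, and initial fluorescence ratio not above library mean plus 5 SD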;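 note: positive B-score marks a calcium rise read as TRPC4 activation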
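Material: TRPC4beta and mu-opioid receptor HEK293 stable cells | Incubation: 45 min room-temperature Fluo4 loading, 110 s read | Detection: Kinetic Fluo4 calcium fluorescence | Measure: Integrated baseline-normalised fluorescence ratio, converted to per-well B score | Benchmarks: Low control buffer alone, high control maximal DAMGO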
* marks the source's active call; other numbers are inactive results; i = inactive; . = no result shown. Compounds with a hit are over-represented: about 2.3% of the library has one in this group of screens.

SMILES | TRPC4 PAM | TRPC6 activator | TRPC6 inh | TRPC4 inh | DNA FID counter | TRPC4 act
CC(C)N(CCNCC(O)COc1ccc(C(C)(C)c2ccccc2)cc1)C(C)C (configuration not stated) | i | i | i | i | 42* | i
CCCN(CCC)CCCNC(=S)Nc1ccc2nc3n(c(=O)c2c1)CCCCC3 | 14* | i | i | i | 3 | i
Cn1c(N2CCN(C(=O)Nc3ccc(F)cc3)CC2)nc2ccccc21 | i | i | i | i | -12 | 88*
Cc1ccc(-c2c[n+](CC(=O)Nc3nc(-c4ccccc4)cs3)c3n2CCC3)cc1 | i | i | i | i | 19 | i
COc1ccccc1N1CCN(C2CCCN(S(=O)(=O)c3ccccc3)C2)CC1 (configuration not stated) | i | i | i | -6* | -2 | i
Nc1cc(C(F)(F)F)ccc1Nc1ccccc1 | i | i | i | -6* | 1 | i
O=C(O)C(Cc1c[nH]c2ccccc12)NS(=O)(=O)c1cccc(Cl)c1Cl (configuration not stated) | i | i | i | i | -18 | i
CN(Cc1cc(=O)n2ccsc2n1)c1ccccc1 | i | i | i | i | 9 | i
Nc1c(Cl)cc(C2=NCCn3c2c2ccc(C(F)(F)F)cc2[n+]3[O-])cc1Cl | i | i | i | i | . | i
COc1ccc(C(=O)c2cc([N+](=O)[O-])ccc2N2CCN(C)CC2)cc1 | i | i | i | i | 40* | i
COc1ccccc1N(CC(=O)NC1CCCCC1)C(=O)CNC(=O)c1cccs1 | i | i | i | i | -39 | i
COc1ccc(CN(C)CC(=O)Nc2sc3c(c2C#N)CCC3)cc1OC | i | i | i | -6* | -17 | i
CCOC(=O)N1CCN(S(=O)(=O)c2ccc(C(=O)Nc3sc4c(c3C(N)=O)CC(C)(C)NC4(C)C)cc2)CC1 | i | i | i | i | 41* | i
O=C(O)c1ccc(N/N=C/c2c[nH]c3ccccc23)cc1 | i | i | -5.2* | i | -6 | i
CCOC(=O)c1c(NC(=O)c2cccs2)sc2c1CCCC2 | i | i | i | i | -12 | i
CCSC(C)CC1C/C(=N/O)c2c(CC)noc2C1 (configuration not stated) | i | i | i | i | -10 | i
COc1cccc(C(=O)Nc2c3c(nn2-c2ccc(Cl)cc2)CS(=O)(=O)C3)c1OC | i | i | i | i | -32 | i
CN[C@@H]1CC[C@H](c2ccc(Cl)c(Cl)c2)c2ccccc21 | 14* | i | i | i | . | i
COCCNC(=O)/C(C#N)=C/C=C/c1ccccc1 | i | i | i | i | -4 | i
CCC(=O)Nc1cc(Cl)ccc1C(=O)O | i | i | i | i | -3 | i
COc1cccc(CC(=O)NC2CCCN(Cc3ccc(Cl)cc3)C2)c1 (configuration not stated) | 14* | i | i | i | 2 | i
CCCCC/C(=N\NC(=O)Nc1ccccc1)c1ccccc1 | i | i | i | i | -13 | i
CCc1cc2c(CN3CCN(C)CC3)cc(=O)oc2cc1O | i | i | i | i | 3 | 51*
COc1ccc(/C=C2\N=C(SC)NC2=O)cc1 | i | i | i | i | 0 | i
CN(CCNS(=O)(=O)c1ccc2c(c1)oc(=O)n2C)Cc1ccccc1 | 19* | i | i | i | 8 | i
SMILES | TRPC4 PAM | TRPC6 activator | TRPC6 inh | TRPC4 inh | DNA FID counter | TRPC4 act
Cc1cc(C)cc(C(=O)NC(CC(N)=O)c2ccc(NCCN3CCCC3)c([N+](=O)[O-])c2)c1 (configuration not stated) | i | i | i | i | 12 | i
CCOC(=O)C1CCCN(CCC(=O)Nc2cccc(C)c2)C1 (configuration not stated) | i | i | i | i | 11 | 54*
O=c1[nH][nH]c(-c2ccccc2)c1C=Nc1ccc(Cl)cc1 | 84* | i | i | i | -1 | i
COc1cc2c(cc1OC)CN(C(=O)C(CCSC)NS(=O)(=O)c1ccc(C)cc1)CC2 (configuration not stated) | i | i | i | i | -35 | i
Cc1ccc(NC(=O)c2cc(N3C(=O)C=CC3=O)ccc2N2CCOCC2)cc1 | i | i | i | -6* | -12 | i
O=C(COc1cccnc1[N+](=O)[O-])N1CCc2ccccc2C1 | i | i | i | i | 4 | i
CC(C)Oc1cccc(C(=O)C2CCCN(Cc3ccc4nonc4c3)C2)c1 (configuration not stated) | i | i | i | i | 1 | i
CCN(c1nc(N)c(C(=O)N=C(N)N)nc1Cl)C(C)C | i | i | i | i | . | 100*
C=CCN(CC=C)CCCOc1ccccc1C(=O)OC | i | i | i | i | 5 | i
COCCN1C(=O)/C(=C2/C(=O)N(CC(=O)Nc3ccccc3Cl)c3ccccc32)SC1=S | i | i | i | i | 1 | i
OC1(c2cccs2)CN(c2ccc(Cl)cc2)C2=[N+]1CCCS2 (configuration not stated) | i | i | i | i | 10 | i
O=C(NCCNC1CCC(c2ccccc2)CC1)c1cccs1 (configuration not stated) | i | i | i | i | 34 | 158*
CCCCN(C)C(=O)c1cn(C)c2ccc(S(=O)(=O)N(C)C)cc2c1=O | 14* | i | i | i | -8 | i
Nc1cc(=O)nc(SCC(=O)N2CCN(c3ccccc3)CC2)n1-c1ccc(F)cc1 | i | i | i | -6* | -38 | i
COc1ccc(NS(=O)(=O)c2csc(C(N)=O)c2)cc1OC | 16* | i | i | i | -2 | i
Cc1ccc(NS(=O)(=O)c2cc(C(=O)N3CCc4ccccc4C3)ccc2Cl)cc1 | 28* | i | i | i | -24 | i
CCC(=O)Nc1c(-c2ccc3ccccc3c2)nc2ccccn12 | i | i | i | i | -7 | i
CCOc1ccc(NS(=O)(=O)c2ccc3c(c2)N(C(C)=O)CCS3)cc1 | i | i | i | i | -21 | i
